Source: ChEMBL document CHEMBL4689842, “EUbOPEN Chemogenomics Library wave 1” (2021)

Experiments:
Format in all cases: toxicity, cell-based
Fibroblast = assay: Incucyte cell viability with human fibroblast; details: 10 µM, compound concentration 10 uM; also: filed as whole numbers so only -1 and 0 and 1 occur
HEK-293T = assay: Incucyte cell viability with HEK293T; details: human, 10 µM, compound concentration 10 uM; also: filed as whole numbers so only -1 and 0 and 1 occur
U2OS [1] = assay: Multiplex assay against U2OS; details: human
Procedure, shortened: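 Values for tubulin, mitochondrial-mass and membrane-permeability phenotypes are per cents of cells with healthy nuclei. These cells were identified by CellPathfinder machine-learning gating of live cells that had been stained at seeding with Hoechst33342, BioTracker Green Microtubule Cytoskeleton Dye, MitoTracker Red and Annexin V Alexa Fluor 680 and imaged on a CQ1 microscope at 37°C and 5% CO2 after compound addition. The gating first set Hoechst high-intensity objects apart from normal cells, then split normal cells into healthy, pyknosed or fragmented nuclei, and pyknosed cells into mitotic or apoptotic.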

U2OS [2] = assay: Incucyte cell viability with U2OS; details: human, 10 µM, compound concentration 10 uM; also: filed as whole numbers so only -1 and 0 and 1 occur
[3] = 6 h, replicate number 1, timepoint 6 hours
[4] = 12 h, replicate number 1, timepoint 12 hours
[5] = 18 h, replicate number 1, timepoint 18 hours
[6] = 24 h, replicate number 1, timepoint 24 hours
[7] = 12 h, 1 µM, compound concentration 1 uM, replicate 1
[8] = 12 h, 1 µM, compound concentration 1 uM, replicate 2
[9] = 12 h, 10 µM, compound concentration 10 uM, replicate 1
[10] = 12 h, 10 µM, compound concentration 10 uM, replicate 2
[11] = 24 h, 1 µM, compound concentration 1 uM, replicate 1
[12] = 24 h, 1 µM, compound concentration 1 uM, replicate 2
[13] = 24 h, 10 µM, compound concentration 10 uM, replicate 1
[14] = 24 h, 10 µM, compound concentration 10 uM, replicate 2
[15] = 48 h, 1 µM, compound concentration 1 uM, replicate 1
[16] = 48 h, 1 µM, compound concentration 1 uM, replicate 2
[17] = 48 h, 10 µM, compound concentration 10 uM, replicate 1
[18] = 48 h, 10 µM, compound concentration 10 uM, replicate 2

SMILES: Oc1cccc(-c2nc(N3CCOCC3)c3oc4ncccc4c3n2)c1 [PI-103]
- Growth Rate (Fibroblast; 0 h, replicate number 2, timepoint 0 hours): 0
- Growth Rate (Fibroblast; [3]): 0
- Growth Rate (Fibroblast; [4]): 0
- Growth Rate (Fibroblast; [5]): 0
- Growth Rate (Fibroblast; [6]): 0
- Growth Rate (HEK-293T; [3]): 0
- Growth Rate (HEK-293T; [4]): 0
- Growth Rate (HEK-293T; [5]): 0
- Growth Rate (HEK-293T; [6]): 0
- Population Apoptotic (%) (U2OS [1]; [7]): 73%
- Population Fragmented Nuclei (%) (U2OS [1]; [7]): 20%
- Population Healthy Nuclei (%) (U2OS [1]; [7]): 67%
- Population Hoechst High Intensity Objects (%) (U2OS [1]; [7]): 11%
- Population Membrane Permeable-Phenotype (%) (U2OS [1]; [7]): 8%
- Population Mitochondria Different-Phenotype (%) (U2OS [1]; [7]): 7%
- Population Mitotic Cells (%) (U2OS [1]; [7]): 26%
- Population Normal (%) (U2OS [1]; [7]): 88%
- Population Pyknosed Nuclei (%) (U2OS [1]; [7]): 12%
- Population Tubulin-Different-Phenotype (%) (U2OS [1]; [7]): 14%
- Total Cell Count (U2OS [1]; [7]): 224
- Population Apoptotic (%) (U2OS [1]; [8]): 47%
- Population Fragmented Nuclei (%) (U2OS [1]; [8]): 10%
- Population Healthy Nuclei (%) (U2OS [1]; [8]): 63%
- Population Hoechst High Intensity Objects (%) (U2OS [1]; [8]): 5%
- Population Membrane Permeable-Phenotype (%) (U2OS [1]; [8]): 2%
- Population Mitotic Cells (%) (U2OS [1]; [8]): 52%
- Population Normal (%) (U2OS [1]; [8]): 94%
- Population Pyknosed Nuclei (%) (U2OS [1]; [8]): 26%
- Population Tubulin-Different-Phenotype (%) (U2OS [1]; [8]): 0%
- Total Cell Count (U2OS [1]; [8]): 73
- Population Apoptotic (%) (U2OS [1]; [9]): 42%
- Population Fragmented Nuclei (%) (U2OS [1]; [9]): 20%
- Population Healthy Nuclei (%) (U2OS [1]; [9]): 47%
- Population Hoechst High Intensity Objects (%) (U2OS [1]; [9]): 6%
- Population Membrane Permeable-Phenotype (%) (U2OS [1]; [9]): 35%
- Population Mitochondria Different-Phenotype (%) (U2OS [1]; [9]): 63%
- Population Mitotic Cells (%) (U2OS [1]; [9]): 57%
- Population Normal (%) (U2OS [1]; [9]): 93%
- Population Pyknosed Nuclei (%) (U2OS [1]; [9]): 31%
- Population Tubulin-Different-Phenotype (%) (U2OS [1]; [9]): 80%
- Total Cell Count (U2OS [1]; [9]): 168
- Population Apoptotic (%) (U2OS [1]; [10]): 36%
- Population Fragmented Nuclei (%) (U2OS [1]; [10]): 18%
- Population Healthy Nuclei (%) (U2OS [1]; [10]): 39%
- Population Hoechst High Intensity Objects (%) (U2OS [1]; [10]): 5%
- Population Membrane Permeable-Phenotype (%) (U2OS [1]; [10]): 33%
- Population Mitochondria Different-Phenotype (%) (U2OS [1]; [10]): 59%
- Population Mitotic Cells (%) (U2OS [1]; [10]): 63%
- Population Normal (%) (U2OS [1]; [10]): 94%
- Population Pyknosed Nuclei (%) (U2OS [1]; [10]): 41%
- Population Tubulin-Different-Phenotype (%) (U2OS [1]; [10]): 83%
- Total Cell Count (U2OS [1]; [10]): 69
- Population Apoptotic (%) (U2OS [1]; [11]): 56%
- Population Fragmented Nuclei (%) (U2OS [1]; [11]): 21%
- Population Healthy Nuclei (%) (U2OS [1]; [11]): 61%
- Population Hoechst High Intensity Objects (%) (U2OS [1]; [11]): 8%
- Population Membrane Permeable-Phenotype (%) (U2OS [1]; [11]): 7%
- Population Mitochondria Different-Phenotype (%) (U2OS [1]; [11]): 4%
- Population Mitotic Cells (%) (U2OS [1]; [11]): 43%
- Population Normal (%) (U2OS [1]; [11]): 91%
- Population Pyknosed Nuclei (%) (U2OS [1]; [11]): 16%
- Population Tubulin-Different-Phenotype (%) (U2OS [1]; [11]): 11%
- Total Cell Count (U2OS [1]; [11]): 224
- Population Apoptotic (%) (U2OS [1]; [12]): 75%
- Population Fragmented Nuclei (%) (U2OS [1]; [12]): 14%
- Population Healthy Nuclei (%) (U2OS [1]; [12]): 69%
- Population Hoechst High Intensity Objects (%) (U2OS [1]; [12]): 6%
- Population Membrane Permeable-Phenotype (%) (U2OS [1]; [12]): 3%
- Population Mitochondria Different-Phenotype (%) (U2OS [1]; [12]): 3%
- Population Mitotic Cells (%) (U2OS [1]; [12]): 25%
- Population Normal (%) (U2OS [1]; [12]): 93%
- Population Tubulin-Different-Phenotype (%) (U2OS [1]; [12]): 1%
- Total Cell Count (U2OS [1]; [12]): 73
- Population Apoptotic (%) (U2OS [1]; [13]): 54%
- Population Fragmented Nuclei (%) (U2OS [1]; [13]): 25%
- Population Healthy Nuclei (%) (U2OS [1]; [13]): 40%
- Population Hoechst High Intensity Objects (%) (U2OS [1]; [13]): 10%
- Population Membrane Permeable-Phenotype (%) (U2OS [1]; [13]): 20%
- Population Mitochondria Different-Phenotype (%) (U2OS [1]; [13]): 62%
- Population Mitotic Cells (%) (U2OS [1]; [13]): 45%
- Population Normal (%) (U2OS [1]; [13]): 89%
- Population Pyknosed Nuclei (%) (U2OS [1]; [13]): 34%
- Population Tubulin-Different-Phenotype (%) (U2OS [1]; [13]): 74%
- Total Cell Count (U2OS [1]; [13]): 196
- Population Apoptotic (%) (U2OS [1]; [14]): 50%
- Population Fragmented Nuclei (%) (U2OS [1]; [14]): 28%
- Population Healthy Nuclei (%) (U2OS [1]; [14]): 24%
- Population Hoechst High Intensity Objects (%) (U2OS [1]; [14]): 4%
- Population Membrane Permeable-Phenotype (%) (U2OS [1]; [14]): 44%
- Population Mitochondria Different-Phenotype (%) (U2OS [1]; [14]): 75%
- Population Mitotic Cells (%) (U2OS [1]; [14]): 49%
- Population Normal (%) (U2OS [1]; [14]): 95%
- Population Pyknosed Nuclei (%) (U2OS [1]; [14]): 47%
- Population Tubulin-Different-Phenotype (%) (U2OS [1]; [14]): 89%
- Total Cell Count (U2OS [1]; [14]): 80
- Population Apoptotic (%) (U2OS [1]; [15]): 70%
- Population Fragmented Nuclei (%) (U2OS [1]; [15]): 18%
- Population Healthy Nuclei (%) (U2OS [1]; [15]): 64%
- Population Hoechst High Intensity Objects (%) (U2OS [1]; [15]): 7%
- Population Membrane Permeable-Phenotype (%) (U2OS [1]; [15]): 7%
- Population Mitochondria Different-Phenotype (%) (U2OS [1]; [15]): 6%
- Population Mitotic Cells (%) (U2OS [1]; [15]): 29%
- Population Normal (%) (U2OS [1]; [15]): 92%
- Population Pyknosed Nuclei (%) (U2OS [1]; [15]): 17%
- Population Tubulin-Different-Phenotype (%) (U2OS [1]; [15]): 16%
- Total Cell Count (U2OS [1]; [15]): 222
- Population Apoptotic (%) (U2OS [1]; [16]): 63%
- Population Fragmented Nuclei (%) (U2OS [1]; [16]): 10%
- Population Healthy Nuclei (%) (U2OS [1]; [16]): 75%
- Population Hoechst High Intensity Objects (%) (U2OS [1]; [16]): 4%
- Population Membrane Permeable-Phenotype (%) (U2OS [1]; [16]): 8%
- Population Mitochondria Different-Phenotype (%) (U2OS [1]; [16]): 4%
- Population Mitotic Cells (%) (U2OS [1]; [16]): 36%
- Population Normal (%) (U2OS [1]; [16]): 95%
- Population Pyknosed Nuclei (%) (U2OS [1]; [16]): 13%
- Population Tubulin-Different-Phenotype (%) (U2OS [1]; [16]): 8%
- Total Cell Count (U2OS [1]; [16]): 72
- Population Apoptotic (%) (U2OS [1]; [17]): 70%
- Population Fragmented Nuclei (%) (U2OS [1]; [17]): 35%
- Population Healthy Nuclei (%) (U2OS [1]; [17]): 26%
- Population Hoechst High Intensity Objects (%) (U2OS [1]; [17]): 15%
- Population Membrane Permeable-Phenotype (%) (U2OS [1]; [17]): 37%
- Population Mitochondria Different-Phenotype (%) (U2OS [1]; [17]): 48%
- Population Mitotic Cells (%) (U2OS [1]; [17]): 29%
- Population Normal (%) (U2OS [1]; [17]): 84%
- Population Pyknosed Nuclei (%) (U2OS [1]; [17]): 38%
- Population Tubulin-Different-Phenotype (%) (U2OS [1]; [17]): 56%
- Total Cell Count (U2OS [1]; [17]): 215
- Population Apoptotic (%) (U2OS [1]; [18]): 68%
- Population Fragmented Nuclei (%) (U2OS [1]; [18]): 26%
- Population Hoechst High Intensity Objects (%) (U2OS [1]; [18]): 12%
- Population Membrane Permeable-Phenotype (%) (U2OS [1]; [18]): 85%
- Population Mitochondria Different-Phenotype (%) (U2OS [1]; [18]): 77%
- Population Mitotic Cells (%) (U2OS [1]; [18]): 31%
- Population Normal (%) (U2OS [1]; [18]): 87%
- Population Pyknosed Nuclei (%) (U2OS [1]; [18]): 47%
- Population Tubulin-Different-Phenotype (%) (U2OS [1]; [18]): 88%
- Total Cell Count (U2OS [1]; [18]): 86
- Growth Rate (U2OS [2]; 0 h, replicate number 1, timepoint 0 hours): 0
- Growth Rate (U2OS [2]; [3]): 1
- Growth Rate (U2OS [2]; [4]): 1
- Growth Rate (U2OS [2]; [5]): 0
- Growth Rate (U2OS [2]; 18 h, replicate number 2, timepoint 18 hours): 1
- Growth Rate (U2OS [2]; [6]): 0
- Growth Rate (U2OS [2]; 24 h, replicate number 2, timepoint 24 hours): 1
